assay: Inhibition of alpha-glucosidase (unknown origin) using PNP glycoside as substrate preincubated for 30 mins followed by substrate addition after 60 mins by spectrophotometric analysis; design: species or system Homo sapiens
Outline: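 Enzyme activity run in 50 mM phosphate buffer, pH 6.8, containing 5% v/v DMSO. Inhibitors pre-incubated with enzyme 30 min at 37 °C, then PNP glycoside substrate added and reaction run 60 min at 37 °C. Absorbance read at 400 nm. Triplicate runs at five concentrations spanning the IC50 estimated in a first round; means adopted.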

SMILES	IC50
COc1ccc(/N=c2\scc(-c3cc4ccccc4oc3=O)n2NC(=O)c2cc(OC)cc(OC)c2)cc1	8.1 µM
COc1ccc(/N=c2\scc(-c3cc4ccccc4oc3=O)n2NC(=O)c2ccc(Br)cc2)cc1	9.45 µM
COc1ccc(/N=c2\scc(-c3cc4ccccc4oc3=O)n2NC(=O)c2ccc(OC)cc2OC)cc1	7.4 µM
COc1ccc(/N=c2\scc(-c3cc4ccccc4oc3=O)n2NC(=O)c2ccccc2)cc1	6.5 µM
COc1cc(OC)cc(C(=O)Nn2c(-c3cc4ccccc4oc3=O)cs/c2=N\c2cccc(Br)c2)c1	9.19 µM
COc1ccc(/N=c2\scc(-c3cc4ccccc4oc3=O)n2NC(=O)c2ccccc2OC)cc1	16.2 µM

The next compounds have a lower IC50 than those just listed; values first:

IC50	SMILES
2.5 µM	COc1ccc(C(=O)Nn2c(-c3cc4ccccc4oc3=O)cs/c2=N\c2ccc(Cl)c(Cl)c2)c(OC)c1
3.6 µM	COc1ccc(/N=c2\scc(-c3cc4ccccc4oc3=O)n2NC(=O)c2ccc(OC)cc2)cc1
4.06 µM	O=C(Nn1c(-c2cc3ccccc3oc2=O)cs/c1=N\c1cccc(Br)c1)c1ccccc1O
0.12 µM	O=C(Nn1c(-c2cc3ccccc3oc2=O)cs/c1=N\c1ccc(Cl)c(Cl)c1)c1ccccc1O
2.9 µM	COc1ccc(/N=c2\scc(-c3cc4ccccc4oc3=O)n2NC(=O)c2ccc(C)cc2C)cc1
1.1 µM	COc1ccc(/N=c2\scc(-c3cc4ccccc4oc3=O)n2NC(=O)c2ccccc2O)cc1
1.4 µM	COc1ccc(/N=c2\scc(-c3cc4ccccc4oc3=O)n2NC(=O)c2ccc(C(C)(C)C)cc2)cc1
0.78 µM	CC(C)(C)c1ccc(C(=O)Nn2c(-c3cc4ccccc4oc3=O)cs/c2=N\c2ccc(Cl)c(Cl)c2)cc1
